Assay results published in ChEMBL document CHEMBL2176883, “Aminopiperidine sulfonamide Cav2.2 channel inhibitors for the treatment of chronic pain” (J Med Chem, 2012).

Key:
[1] = target: T1, Voltage-dependent N-type calcium channel subunit alpha-1B (Homo sapiens, UniProt Q00975); assay: Inhibition of human Cav2.2 expressed CBK cells assessed as inhibition of channel current at 10 uM at holding membrane potential -90 mV by conventional patch clamp electrophysiology assay
Method in brief: (§1)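 Cav2.2 current block was measured at a depolarized (−40 mV) or hyperpolarized (−90 mV) potential. At −40 mV, n = 2, 3, 4 and 1 at 0.3, 1, 3 and 10 μM. At −90 mV, n = 4 and 6 at 3 and 10 μM. Values are mean ± SEM.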

[2] = system: Mus musculus; assay: Antinociceptive activity in Cav2.2 deficient mouse SNL neuropathic pain model assessed as reversal of mechanical allodynia at 30 mg/kg, po after 2 hrs; format: functional
Method in brief: (§2)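 Cav2.2+/+ and Cav2.2−/− mice underwent spinal nerve ligation, then got a single 30 mg/kg oral dose. Mechanical allodynia was scored 2 h postdose.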

[3] = system: Rattus norvegicus; assay: Analgesic activity in rat SNL neuropathic pain model assessed as reversal of mechanical allodynia at 30 mg/kg, po after 1 hr; format: functional
[4] = target: T2, hERG (Homo sapiens, UniProt Q12809); assay: Displacement of [35S]-MK-0499 from human ERG at 10 uM; details: probe [35S]-MK-0499
Method in brief: (§3)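 hERG binding was measured as displacement of 35S-labeled MK-0499 at single test concentrations.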

[5] = system: Rattus norvegicus; assay: Neurotoxicity in rat assessed as motor coordination at 100 mg/kg, po after 3 hrs; format: toxicity, organism-based; set-up: dose 100 mg/kg, route oral; details: in vivo
Method in brief: (§4)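 Rats were dosed orally at 100 mg/kg, motor coordination was tested on a rota-rod 3 h later, and plasma and brain exposure were then measured.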

[6] = Plasma concentration rat at 100 mg/kg, po after 3 hrs; format: ADME, organism-based; set-up: dose 100 mg/kg, route oral
Method in brief: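 Rat rota-rod motor coordination study; single 100 mg/kg oral dose; plasma and brain exposure determined 3 h postdose.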

[7] = system: Canis familiaris; assay: Cardiotoxicity in vagotomized dog assessed as QTc interval at 1 to 10 mg/kg, iv up to 90 mins; format: toxicity, organism-based, Canis lupus familiaris; set-up: dose 1-10 mg/kg, route intravenous; details: in vivo, 1.5 h
Method in brief: (§5)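 Anesthetized, vagotomized dogs received an intravenous infusion in sequential rising cumulative doses of 1, 3 and 10 mg/kg. MAP, HR, QRS, PR and QTc were monitored, with plasma exposure sampled at the indicated time points (n = 3).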

[8] = target: T2, hERG; assay: Displacement of [35S]-MK-0499 from human ERG at 1 uM; details: probe [35S]-MK-0499; method in brief: as §3
[9] = system: Blood; assay: Drug metabolism in Sprague-Dawley rat assessed as 3-trifluoromethylbenzenesulfonamide level in blood at 10 mg/kg, po after 8 hrs; format: ADME, organism-based; set-up: dose 10 mg/kg, route oral; details: in vivo
Method in brief: (§6)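 Male Sprague-Dawley rats were given a 10 mg/kg oral dose. Parent and metabolite concentrations were measured in whole blood and brain over time, including 8 h postdose.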

[10] = Metabolic stability in rat liver microsomes assessed as compound remaining at 1 uM after 1 hr; format: ADME, Microsome; details: read-out: Stability
Method in brief: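 Compound at 1 μM was incubated with human or rat liver microsomes (1 mg/mL) for 1 h, and the percentage of parent remaining was determined.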

[11] = Fraction unbound in rat plasma; format: ADME, cell-free
[12] = system: Rattus norvegicus; assay: Dose normalized AUC in rat at 3 mg/kg, po and 1 mg/kg, iv; format: ADME, organism-based; details: in vivo
Method in brief: (§7)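 Rat pharmacokinetics from iv and po arms: 0.6 mg/kg iv with 1.8 mg/kg po, or 1 mg/kg iv with 3 mg/kg po. AUC was normalized to po dose (μM·h·kg/mg). Clearance (mL/min/kg) and half-life come from the iv arm, and F% is oral bioavailability.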

[13] = system: Liver microsomes; assay: Drug metabolism in rat liver microsomes assessed as assessed as 3-trifluoromethylbenzenesulfonamide level level; format: ADME, Microsome
[14] = Plasma concentration in vagotomized dog at 3 mg/kg, iv after 60 mins; format: ADME, organism-based, Canis lupus familiaris; set-up: dose 3 mg/kg, route intravenous
Method in brief: (§8)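 Anesthetized, vagotomized dogs; intravenous infusion in sequential rising doses of 1, 3 and 10 mg/kg (cumulative); plasma exposure sampled at indicated time points, n = 3.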

[15] = Drug metabolism in Sprague-Dawley rat assessed as parent compound level in blood at 10 mg/kg, po after 8 hrs; format: ADME, organism-based; set-up: dose 10 mg/kg, route oral; details: read-out: Drug metabolism; method in brief: as §6
[16] = target: T3, Nuclear receptor subfamily 1 group I member 2 (Homo sapiens, UniProt O75469); assay: Activation of PXR
T3 sequence (O75469 whole entry): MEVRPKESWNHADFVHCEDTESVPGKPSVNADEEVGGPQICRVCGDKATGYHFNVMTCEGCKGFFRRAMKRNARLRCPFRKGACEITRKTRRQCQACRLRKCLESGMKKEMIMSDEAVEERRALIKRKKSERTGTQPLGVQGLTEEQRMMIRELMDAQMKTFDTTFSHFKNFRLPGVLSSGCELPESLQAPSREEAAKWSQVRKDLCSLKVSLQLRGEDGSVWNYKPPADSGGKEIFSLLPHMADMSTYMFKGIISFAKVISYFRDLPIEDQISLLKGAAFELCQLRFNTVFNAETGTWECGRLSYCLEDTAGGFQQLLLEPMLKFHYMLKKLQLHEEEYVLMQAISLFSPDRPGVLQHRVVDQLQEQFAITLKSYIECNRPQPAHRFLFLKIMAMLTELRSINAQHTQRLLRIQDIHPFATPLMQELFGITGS
Method in brief: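 PXR activation read as EC50, with maximal activation given as % at 10 μM.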

[17] = system: Rattus norvegicus; assay: Antinociceptive activity in po dosed rat assessed as reversal of complete Freund's adjuvant-induced pain after 3 hrs; format: functional, organism-based
Method in brief: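 In the rat CFA inflammatory pain model, compound was given orally at 30 mg/kg and allodynia was read at 1 and 3 h postdose. Average % reversal = (postdose − predose)/(preinjury − predose) for each rat, n = 6. Plasma exposure at 3 h was measured in satellite rats (n = 2).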

[18] = target: Cav1.2 (Homo sapiens, UniProt Q13936); assay: Inhibition of Cav1.2 assessed as inhibition of calcium flux at 1 uM by cell based FLIPR assay
Method in brief: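 Cav1.2 counterscreen using a related calcium-influx FLIPR assay, run as % inhibition at single concentrations or as a titration.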

[19] = Plasma concentration in vagotomized dog at 10 mg/kg, iv after 90 mins; format: ADME, organism-based, Canis lupus familiaris; set-up: dose 10 mg/kg, route intravenous; method in brief: as §8
[20] = Plasma concentration in vagotomized dog at 1 mg/kg, iv after 30 mins; format: ADME, organism-based, Canis lupus familiaris; set-up: dose 1 mg/kg, route intravenous; method in brief: as §8
[21] = system: Canis familiaris; assay: Cardiotoxicity in vagotomized dog assessed as heart rate at 1 to 10 mg/kg, iv up to 90 mins; format: toxicity, organism-based, Canis lupus familiaris; set-up: dose 1-10 mg/kg, route intravenous; details: in vivo, 1.5 h; method in brief: as §5
[22] = Fraction unbound in human plasma; format: ADME, cell-free
[23] = Drug level rat brain at 100 mg/kg, po after 3 hrs; format: ADME, organism-based; set-up: dose 100 mg/kg, route oral; details: read-out: Drug uptake; method in brief: as §4
[24] = Half life in rat at 3 mg/kg, po and 1 mg/kg, iv; format: ADME, organism-based; details: in vivo; method in brief: as §7
[25] = system: Canis familiaris; assay: Cardiotoxicity in vagotomized dog assessed as QRS interval at 1 to 10 mg/kg, iv up to 90 mins; format: toxicity, organism-based, Canis lupus familiaris; set-up: dose 1-10 mg/kg, route intravenous; details: in vivo, 1.5 h; method in brief: as §5
[26] = system: Mus musculus; assay: Antinociceptive activity in Cav2.2 expressing wild type mouse SNL neuropathic pain model assessed as reversal of mechanical allodynia at 30 mg/kg, po after 2 hrs; format: functional; method in brief: as §2
[27] = system: Brain; assay: Drug metabolism in Sprague-Dawley rat assessed as 3-trifluoromethylbenzenesulfonamide level in brain at 10 mg/kg, po after 8 hrs; format: ADME, organism-based; set-up: dose 10 mg/kg, route oral; details: in vivo; method in brief: as §6
[28] = target: T1, Voltage-dependent N-type calcium channel subunit alpha-1B; assay: Inhibition of human Cav2.2 expressed CBK cells assessed as inhibition of channel current at 3 uM at holding membrane potential -40 mV by conventional patch clamp electrophysiology assay; method in brief: as §1

T2 sequence (Q12809 whole entry): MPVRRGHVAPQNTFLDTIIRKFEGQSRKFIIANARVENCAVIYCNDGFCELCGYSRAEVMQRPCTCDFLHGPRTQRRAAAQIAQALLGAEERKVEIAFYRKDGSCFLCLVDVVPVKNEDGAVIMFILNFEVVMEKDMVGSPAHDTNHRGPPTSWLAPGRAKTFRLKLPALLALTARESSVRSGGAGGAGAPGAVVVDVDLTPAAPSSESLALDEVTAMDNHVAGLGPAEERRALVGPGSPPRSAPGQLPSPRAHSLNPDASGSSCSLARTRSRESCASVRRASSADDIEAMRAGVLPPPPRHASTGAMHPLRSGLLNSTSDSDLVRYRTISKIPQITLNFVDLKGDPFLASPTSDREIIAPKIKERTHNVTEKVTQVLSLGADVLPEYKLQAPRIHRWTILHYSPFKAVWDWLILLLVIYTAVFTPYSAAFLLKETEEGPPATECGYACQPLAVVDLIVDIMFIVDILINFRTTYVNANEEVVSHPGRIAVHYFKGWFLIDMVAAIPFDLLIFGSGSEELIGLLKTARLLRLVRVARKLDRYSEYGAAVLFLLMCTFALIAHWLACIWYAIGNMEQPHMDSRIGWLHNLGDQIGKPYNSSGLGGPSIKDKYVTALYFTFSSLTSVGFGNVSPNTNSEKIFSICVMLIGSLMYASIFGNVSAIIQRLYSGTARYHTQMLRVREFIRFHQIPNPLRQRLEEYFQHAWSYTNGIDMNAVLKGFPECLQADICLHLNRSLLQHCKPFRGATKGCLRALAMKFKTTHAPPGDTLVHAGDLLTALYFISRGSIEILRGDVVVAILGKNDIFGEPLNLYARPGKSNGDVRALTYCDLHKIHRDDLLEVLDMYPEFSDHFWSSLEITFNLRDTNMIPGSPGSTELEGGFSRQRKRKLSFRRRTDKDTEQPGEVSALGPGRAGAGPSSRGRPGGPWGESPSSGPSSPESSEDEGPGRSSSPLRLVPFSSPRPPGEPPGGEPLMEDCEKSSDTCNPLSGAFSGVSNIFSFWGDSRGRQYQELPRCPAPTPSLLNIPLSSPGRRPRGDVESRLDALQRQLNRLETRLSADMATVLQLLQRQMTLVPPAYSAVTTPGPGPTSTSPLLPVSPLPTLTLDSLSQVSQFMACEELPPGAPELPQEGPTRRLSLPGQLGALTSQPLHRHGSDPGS
T1 sequence (Q00975 whole entry, looked up): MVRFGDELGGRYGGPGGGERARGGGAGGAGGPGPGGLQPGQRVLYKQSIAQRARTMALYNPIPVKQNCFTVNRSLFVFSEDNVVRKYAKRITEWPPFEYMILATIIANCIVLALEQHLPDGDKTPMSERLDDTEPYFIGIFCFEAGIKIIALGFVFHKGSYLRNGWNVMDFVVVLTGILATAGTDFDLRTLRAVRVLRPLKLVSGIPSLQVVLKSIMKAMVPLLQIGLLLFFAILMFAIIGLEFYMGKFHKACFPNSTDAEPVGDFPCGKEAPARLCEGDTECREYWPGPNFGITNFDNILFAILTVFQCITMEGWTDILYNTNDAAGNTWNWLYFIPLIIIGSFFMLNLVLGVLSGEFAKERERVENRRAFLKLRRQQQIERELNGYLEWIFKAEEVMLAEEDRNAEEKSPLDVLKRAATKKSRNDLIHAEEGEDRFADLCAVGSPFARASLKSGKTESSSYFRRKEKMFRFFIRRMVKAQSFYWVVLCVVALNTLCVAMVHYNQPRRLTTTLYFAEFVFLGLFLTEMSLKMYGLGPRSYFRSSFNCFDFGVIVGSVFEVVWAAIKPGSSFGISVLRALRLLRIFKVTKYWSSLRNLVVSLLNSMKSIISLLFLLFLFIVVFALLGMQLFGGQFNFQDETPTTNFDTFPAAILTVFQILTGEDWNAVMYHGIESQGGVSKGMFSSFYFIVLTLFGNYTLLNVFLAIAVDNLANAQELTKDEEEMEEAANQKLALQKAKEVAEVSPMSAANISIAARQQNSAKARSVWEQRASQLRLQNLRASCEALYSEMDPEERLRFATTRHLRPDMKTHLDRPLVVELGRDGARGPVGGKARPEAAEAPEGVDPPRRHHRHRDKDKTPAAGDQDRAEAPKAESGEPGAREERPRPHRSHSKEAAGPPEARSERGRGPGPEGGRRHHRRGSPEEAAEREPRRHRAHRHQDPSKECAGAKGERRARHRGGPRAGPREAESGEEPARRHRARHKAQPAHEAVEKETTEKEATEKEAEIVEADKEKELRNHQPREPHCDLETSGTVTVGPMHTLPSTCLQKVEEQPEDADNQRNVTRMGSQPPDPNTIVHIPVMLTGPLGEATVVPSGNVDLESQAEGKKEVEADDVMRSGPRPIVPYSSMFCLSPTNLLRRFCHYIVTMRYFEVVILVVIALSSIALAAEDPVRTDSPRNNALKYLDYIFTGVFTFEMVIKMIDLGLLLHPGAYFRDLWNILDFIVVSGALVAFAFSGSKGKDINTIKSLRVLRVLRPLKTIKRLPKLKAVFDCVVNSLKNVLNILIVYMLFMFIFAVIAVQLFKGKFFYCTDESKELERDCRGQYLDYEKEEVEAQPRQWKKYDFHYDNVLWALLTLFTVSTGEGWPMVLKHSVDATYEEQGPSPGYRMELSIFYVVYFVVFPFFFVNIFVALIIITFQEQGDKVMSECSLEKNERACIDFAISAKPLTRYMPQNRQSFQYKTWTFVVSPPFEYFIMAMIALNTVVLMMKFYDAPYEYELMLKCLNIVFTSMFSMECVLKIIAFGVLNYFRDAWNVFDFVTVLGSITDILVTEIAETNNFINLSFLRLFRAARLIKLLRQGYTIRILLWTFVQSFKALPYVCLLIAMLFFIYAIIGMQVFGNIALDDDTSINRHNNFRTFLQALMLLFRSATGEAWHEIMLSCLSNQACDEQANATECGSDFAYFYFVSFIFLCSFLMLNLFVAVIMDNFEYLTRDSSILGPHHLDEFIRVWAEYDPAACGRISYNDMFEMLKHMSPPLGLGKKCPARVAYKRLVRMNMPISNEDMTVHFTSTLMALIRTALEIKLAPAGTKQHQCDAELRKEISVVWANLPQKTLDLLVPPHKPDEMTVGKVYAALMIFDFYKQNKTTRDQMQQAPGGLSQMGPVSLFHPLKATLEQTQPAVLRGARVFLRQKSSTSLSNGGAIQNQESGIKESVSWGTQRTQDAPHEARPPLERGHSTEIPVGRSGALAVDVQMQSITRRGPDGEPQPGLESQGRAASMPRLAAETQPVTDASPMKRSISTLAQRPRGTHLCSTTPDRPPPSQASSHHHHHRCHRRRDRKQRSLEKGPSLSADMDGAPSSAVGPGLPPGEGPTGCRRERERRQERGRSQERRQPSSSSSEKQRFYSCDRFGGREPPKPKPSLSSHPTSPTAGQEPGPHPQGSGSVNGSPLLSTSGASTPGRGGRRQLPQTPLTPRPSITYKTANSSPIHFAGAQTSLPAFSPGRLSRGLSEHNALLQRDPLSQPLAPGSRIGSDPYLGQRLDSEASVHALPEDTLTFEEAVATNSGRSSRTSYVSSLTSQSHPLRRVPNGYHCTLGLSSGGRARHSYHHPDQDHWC

inhibition [1]: 43%
concentration at 3 h [6]: 9.5 µM
Drug metabolism [9]: 6.1 µM
remaining at 1 h, 1 µM [10]: 40%
fraction unbound [11]: 0.02
AUC/dose [12]: 0.86 µM·kg·h/mg
Drug metabolism [13]: Active
concentration at 1 h [14]: 5.79 µM
concentration at 8 h [15]: 0.31 µM
EC50 [16]: 430 nM
concentration at 1.5 h [19]: 20.4 µM
concentration at 0.5 h [20]: 1.96 µM
fraction unbound [22]: 0.014
concentration at 3 h [23]: 11.9 µM
half-life [24]: 1.3 h
Drug metabolism [27]: Active
inhibition [28]: 84%
Structure (SMILES): CS(=O)(=O)c1ccc(F)cc1C(=O)N1CCC(N(C2CC2)S(=O)(=O)c2cccc(C(F)(F)F)c2)CC1
Activity [2]: 9%
Activity [3]: 65%
inhibition at 10 µM [4]: 32%
Activity [5]: Non-toxic
Activity [7]: Non-toxic
inhibition at 1 µM [8]: 1.6%
Activity [17]: Dose-dependent effect
inhibition at 1 µM [18]: 18%
Activity [21]: Non-toxic
Activity [25]: Non-toxic
Activity [26]: 38%
